Laboratory results reported in ChEMBL document CHEMBL4017520, “Discovery, Structure-Activity Relationship, and Antiparkinsonian Effect of a Potent and Brain-Penetrant Chemical Series of Positive Allosteric Modulators of Metabotropic Glutamate Receptor 4” (J Med Chem, 2017).
Each block holds one molecule with its values, some of them ahead of it. Active and inactive are the calls of the source. No cut-off for these calls is given here.

Tests used:
[1] = molecular target: Metabotropic glutamate receptor 4 (Homo sapiens, UniProt Q14833); test: Positive allosteric modulation of recombinant human mGlu4 receptor expressed in HEK293 cells co-expressing Gi/Gq assessed as increase in glutamate-induced calcium flux preincubated for 10 mins followed by glutamate addition measured for 3 mins by Fluo4-AM dye based fluorescence assay; type: functional, cell-based; settings: read-out: EC50
Metabotropic glutamate receptor 4 (Homo sapiens, UniProt Q14833), sequence (Q14833 whole entry): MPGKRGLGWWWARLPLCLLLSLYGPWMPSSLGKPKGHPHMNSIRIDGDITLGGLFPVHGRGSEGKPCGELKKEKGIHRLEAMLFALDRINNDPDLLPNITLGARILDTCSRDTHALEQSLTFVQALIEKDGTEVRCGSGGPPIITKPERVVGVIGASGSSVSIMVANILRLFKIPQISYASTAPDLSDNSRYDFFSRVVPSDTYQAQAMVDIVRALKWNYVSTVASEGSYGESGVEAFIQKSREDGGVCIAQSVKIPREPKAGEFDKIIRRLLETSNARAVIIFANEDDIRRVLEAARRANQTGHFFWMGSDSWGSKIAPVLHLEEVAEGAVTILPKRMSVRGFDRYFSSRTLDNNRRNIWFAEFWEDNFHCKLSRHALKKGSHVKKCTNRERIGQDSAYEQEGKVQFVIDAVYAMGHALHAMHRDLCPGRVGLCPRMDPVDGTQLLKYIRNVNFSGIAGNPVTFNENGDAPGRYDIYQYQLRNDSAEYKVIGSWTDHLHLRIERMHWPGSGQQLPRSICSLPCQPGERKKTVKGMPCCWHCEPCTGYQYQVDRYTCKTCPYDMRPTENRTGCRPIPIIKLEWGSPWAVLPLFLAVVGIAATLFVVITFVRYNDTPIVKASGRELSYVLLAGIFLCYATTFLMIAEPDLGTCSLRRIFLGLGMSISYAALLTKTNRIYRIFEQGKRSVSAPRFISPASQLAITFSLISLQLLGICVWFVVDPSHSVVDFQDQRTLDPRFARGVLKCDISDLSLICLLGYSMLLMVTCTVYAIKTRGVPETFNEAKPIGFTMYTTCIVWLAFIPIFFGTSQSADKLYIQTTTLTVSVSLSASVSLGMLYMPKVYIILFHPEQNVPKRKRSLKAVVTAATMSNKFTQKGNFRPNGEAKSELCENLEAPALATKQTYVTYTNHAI

[2] = molecular target: Metabotropic glutamate receptor 4 (Rattus norvegicus, UniProt P31423); test: Positive allosteric modulation of rat mGlu4 receptor expressed in HEK293 cells co-expressing Gi/Gq assessed as increase in glutamate-induced calcium flux preincubated for 10 mins followed by glutamate addition measured for 3 mins by Fluo4-AM dye based fluorescence assay; type: functional, cell-based
Metabotropic glutamate receptor 4 (Rattus norvegicus, UniProt P31423), sequence (P31423 whole entry): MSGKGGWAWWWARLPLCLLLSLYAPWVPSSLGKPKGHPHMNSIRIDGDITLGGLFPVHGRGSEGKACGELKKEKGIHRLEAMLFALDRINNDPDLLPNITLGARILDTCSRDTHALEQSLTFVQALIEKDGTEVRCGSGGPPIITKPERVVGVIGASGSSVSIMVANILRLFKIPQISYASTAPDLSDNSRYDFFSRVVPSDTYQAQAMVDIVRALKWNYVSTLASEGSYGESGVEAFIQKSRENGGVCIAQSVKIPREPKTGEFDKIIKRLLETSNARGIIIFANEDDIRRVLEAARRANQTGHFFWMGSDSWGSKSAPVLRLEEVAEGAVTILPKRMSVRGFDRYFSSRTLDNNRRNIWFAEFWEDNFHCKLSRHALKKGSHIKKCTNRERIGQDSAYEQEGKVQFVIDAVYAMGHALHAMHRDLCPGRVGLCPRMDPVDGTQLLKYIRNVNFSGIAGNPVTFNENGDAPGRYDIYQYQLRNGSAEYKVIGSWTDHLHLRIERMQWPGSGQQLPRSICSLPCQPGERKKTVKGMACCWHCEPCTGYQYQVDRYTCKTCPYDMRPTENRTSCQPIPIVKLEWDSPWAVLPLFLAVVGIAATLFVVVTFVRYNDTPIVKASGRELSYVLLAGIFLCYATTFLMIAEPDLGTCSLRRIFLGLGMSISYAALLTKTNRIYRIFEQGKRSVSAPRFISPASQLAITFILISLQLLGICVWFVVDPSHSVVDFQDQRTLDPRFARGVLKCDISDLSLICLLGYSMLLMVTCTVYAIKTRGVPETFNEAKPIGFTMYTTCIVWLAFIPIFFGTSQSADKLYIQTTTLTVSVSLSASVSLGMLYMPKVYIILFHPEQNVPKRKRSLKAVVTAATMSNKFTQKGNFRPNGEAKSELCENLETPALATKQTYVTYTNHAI

[3] = Activity at COMT (unknown origin) up to 10 uM; type: ADME; settings: human
[4] = Cmax in Sprague-Dawley rat at 1 mg/kg, iv administered as single dose by LC-MS/MS analysis; type: ADME, organism-based; parameters: dose 1 mg/kg, route intravenous; settings: in vivo
[5] = tested on: Mus musculus; test: Half life in C57BL/6 mouse at 2 mg/kg, iv administered as single dose by LC-MS/MS analysis; type: ADME, organism-based; settings: in vivo
Method in brief: (§1)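 Single iv dose, 1 mg/kg in rat or 2 mg/kg in mouse; plasma PK parameters derived; brain/plasma ratio taken at 1 h postdose (rat) or 30 min postdose (mouse). Mean of 3 rats; 2 mice for mouse Cmax and brain/plasma.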

[6] = Ratio of drug level in C57BL/6 mouse brain to plasma at 2 mg/kg, iv administered as single dose measured after 30 mins by LC-MS/MS analysis; type: ADME, organism-based; settings: read-out: BPR; method in brief: as §1
[7] = Cmax in Sprague-Dawley rat plasma at 10 mg/kg, ip administered as single dose by LC-MS/MS analysis; type: ADME, organism-based; parameters: dose 10 mg/kg, route intraperitoneal
Method in brief: (§2)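 Rats dosed ip at 10 or 30 mg/kg. Plasma Cmax, Tmax, half-life and AUC0–inf were determined. Brain concentration was measured 30 min postdose, and brain/plasma ratio was taken at 30 min. Values are the mean (±SEM) of 3 rats.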

[8] = Drug uptake in Sprague-Dawley rat brain at 30 mg/kg, ip after 30 mins post dose administered as single dose by LC-MS/MS analysis; type: ADME, organism-based; settings: read-out: Drug uptake; method in brief: as §2
[9] = Ratio of drug level in Sprague-Dawley rat brain to plasma at 30 mg/kg, ip after 30 mins post dose administered as single dose by LC-MS/MS analysis; type: ADME, organism-based; settings: read-out: BPR
Method in brief: (§3)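 Single dose ip (10 or 30 mg/kg, rat) or oral (10 mg/kg, rat or mouse); plasma Cmax, Tmax, half-life, AUC0−inf derived; brain concentration and brain/plasma ratio at 30 min postdose. Mean of 3 rats or 2 mice.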

[10] = Ratio of drug level in C57BL/6 mouse brain to plasma at 10 mg/kg, po after 30 mins post dose administered as single dose by LC-MS/MS analysis; type: ADME, organism-based; settings: read-out: BPR; method in brief: as §3
[11] = Ratio of drug uptake in Sprague-Dawley rat brain at 10 mg/kg, po to EC50 for rat mGlu4 receptor expressed in HEK293 cells
Method in brief: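 Rats received a single ip or oral dose. Brain concentration was measured 30 min postdose, mean of 3 rats, and divided by the EC50 measured in cell lines overexpressing rat mGluR4.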

[12] = tested on: Plasma; test: Drug level in Sprague-Dawley rat plasma at 10 mg/kg, po administered as single dose measured at 24 hrs post dose by LC-MS/MS analysis; type: ADME, organism-based; settings: in vivo
Method in brief: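 Rats given a single oral dose of 10 mg/kg. The first plasma sample was taken at 15 min, and sampling continued to 24 h postdose. Brain was sampled at 30 min. Values are the mean (±SEM) of 3 rats.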

[13] = Plasma concentration in Sprague-Dawley rat at 30 mg/kg, ip after 60 mins; type: ADME, organism-based
Method in brief: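 Rats dosed 30 mg/kg ip; plasma sampled over time, brain measured at 30 and 60 min; brain/plasma ratio averaged over 30 and 60 min.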

[14] = Drug uptake in Sprague-Dawley rat brain at 30 mg/kg, ip after 120 mins; type: ADME, organism-based; settings: read-out: Drug uptake
[15] = Ratio of fraction unbound in Sprague-Dawley rat brain at 30 mg/kg, ip after 30 mins to EC50 for rat mGlu4 receptor expressed in HEK293 cells
[16] = Ratio of fraction unbound in Sprague-Dawley rat brain at 30 mg/kg, ip after 60 mins to EC50 for rat mGlu4 receptor expressed in HEK293 cells
[17] = Ratio of fraction unbound in Sprague-Dawley rat brain at 30 mg/kg, ip after 120 mins to EC50 for rat mGlu4 receptor expressed in HEK293 cells
[18] = tested on: Rattus norvegicus; test: Toxicity in 6-OHDA induced parkinsonian motor deficit Sprague-Dawley rat model assessed as induction of overacting rearing behavior up to 30 mg/kg, ip; type: organism-based; settings: in vivo
[19] = species on record: Homo sapiens; test: Selectivity ratio of compound effect for positive allosteric modulation of recombinant human mGlu4 receptor to compound effect for activity at human mGlu6 receptor
[20] = molecular target: D(2) dopamine receptor (Homo sapiens) (UniProt P14416); test: Antagonist activity at D2L receptor (unknown origin) at 10 uM
D(2) dopamine receptor (Homo sapiens), sequence (P14416 whole entry): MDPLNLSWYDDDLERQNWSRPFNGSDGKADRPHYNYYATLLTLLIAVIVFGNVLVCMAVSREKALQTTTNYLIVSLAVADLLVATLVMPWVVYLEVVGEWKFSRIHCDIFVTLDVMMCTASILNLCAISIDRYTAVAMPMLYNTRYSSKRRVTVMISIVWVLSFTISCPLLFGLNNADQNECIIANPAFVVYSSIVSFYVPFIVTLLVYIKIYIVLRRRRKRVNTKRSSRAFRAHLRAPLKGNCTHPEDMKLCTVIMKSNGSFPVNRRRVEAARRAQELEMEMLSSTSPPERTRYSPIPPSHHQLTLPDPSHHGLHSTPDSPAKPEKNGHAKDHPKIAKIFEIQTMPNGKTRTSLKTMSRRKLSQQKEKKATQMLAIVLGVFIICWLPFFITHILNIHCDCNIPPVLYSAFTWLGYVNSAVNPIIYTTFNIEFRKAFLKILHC

[21] = molecular target: Glycogen synthase kinase-3 beta (Homo sapiens) (UniProt P49841); test: Inhibition of GSK3beta (unknown origin) at 10 uM
Glycogen synthase kinase-3 beta (Homo sapiens), sequence (P49841 whole entry, looked up): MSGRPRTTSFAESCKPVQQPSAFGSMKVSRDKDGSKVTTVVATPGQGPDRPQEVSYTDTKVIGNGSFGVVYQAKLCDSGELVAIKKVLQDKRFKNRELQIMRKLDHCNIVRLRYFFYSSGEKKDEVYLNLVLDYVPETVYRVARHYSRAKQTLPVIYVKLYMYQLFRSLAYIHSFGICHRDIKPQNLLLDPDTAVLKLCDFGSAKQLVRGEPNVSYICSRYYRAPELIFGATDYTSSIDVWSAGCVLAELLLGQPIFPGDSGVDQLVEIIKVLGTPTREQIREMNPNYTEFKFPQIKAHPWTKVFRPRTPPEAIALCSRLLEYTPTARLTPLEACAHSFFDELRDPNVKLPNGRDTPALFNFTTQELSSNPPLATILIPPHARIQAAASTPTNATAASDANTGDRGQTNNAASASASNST

[22] = molecular target: Interleukin-1 receptor-associated kinase 4 (Homo sapiens) (UniProt Q9NWZ3); test: Inhibition of IRAK4 (unknown origin) at 10 uM
[23] = molecular target: Tyrosine-protein kinase JAK3 (Homo sapiens) (UniProt P52333); test: Inhibition of JAK3 (unknown origin) at 10 uM
[24] = tested on: Rattus norvegicus; test: Protection against 6-OHDA induced parkinsonian motor deficit in Sprague-Dawley rat assessed as increase in slow activity at 30 mg/kg, ip after 28 days post surgery; type: functional, organism-based
Method in brief: (§4)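 Adult male Sprague−Dawley rats with bilateral 6-OHDA striatal lesions given compound 30 mg/kg ip or vehicle at T0; spontaneous locomotor activity (active time, slow activity, rearing) counted in 5-min bins versus pre-surgery vehicle; n = 10.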

[25] = tested on: Rattus norvegicus; test: Protection against 6-OHDA induced parkinsonian motor deficit in Sprague-Dawley rat assessed as increase in slow activity at 30 mg/kg, ip after 30 to 120 mins post administration; type: functional, organism-based; method in brief: as §4
[26] = molecular target: Metabotropic glutamate receptor 5 (Homo sapiens) (UniProt P41594); test: Activity at human mGlu5 receptor expressed in HEK293 cells co-expressing Gi/Gq assessed as effect on EC20/EC80 glutamate-induced intracellular calcium level up to 10 uM preincubated for 10 mins followed by glutamate addition measured for 3 mins by Fluo4-AM dye based fluorescence assay; type: functional, cell-based
Metabotropic glutamate receptor 5 (Homo sapiens), sequence (P41594 21-1212 limits assumed): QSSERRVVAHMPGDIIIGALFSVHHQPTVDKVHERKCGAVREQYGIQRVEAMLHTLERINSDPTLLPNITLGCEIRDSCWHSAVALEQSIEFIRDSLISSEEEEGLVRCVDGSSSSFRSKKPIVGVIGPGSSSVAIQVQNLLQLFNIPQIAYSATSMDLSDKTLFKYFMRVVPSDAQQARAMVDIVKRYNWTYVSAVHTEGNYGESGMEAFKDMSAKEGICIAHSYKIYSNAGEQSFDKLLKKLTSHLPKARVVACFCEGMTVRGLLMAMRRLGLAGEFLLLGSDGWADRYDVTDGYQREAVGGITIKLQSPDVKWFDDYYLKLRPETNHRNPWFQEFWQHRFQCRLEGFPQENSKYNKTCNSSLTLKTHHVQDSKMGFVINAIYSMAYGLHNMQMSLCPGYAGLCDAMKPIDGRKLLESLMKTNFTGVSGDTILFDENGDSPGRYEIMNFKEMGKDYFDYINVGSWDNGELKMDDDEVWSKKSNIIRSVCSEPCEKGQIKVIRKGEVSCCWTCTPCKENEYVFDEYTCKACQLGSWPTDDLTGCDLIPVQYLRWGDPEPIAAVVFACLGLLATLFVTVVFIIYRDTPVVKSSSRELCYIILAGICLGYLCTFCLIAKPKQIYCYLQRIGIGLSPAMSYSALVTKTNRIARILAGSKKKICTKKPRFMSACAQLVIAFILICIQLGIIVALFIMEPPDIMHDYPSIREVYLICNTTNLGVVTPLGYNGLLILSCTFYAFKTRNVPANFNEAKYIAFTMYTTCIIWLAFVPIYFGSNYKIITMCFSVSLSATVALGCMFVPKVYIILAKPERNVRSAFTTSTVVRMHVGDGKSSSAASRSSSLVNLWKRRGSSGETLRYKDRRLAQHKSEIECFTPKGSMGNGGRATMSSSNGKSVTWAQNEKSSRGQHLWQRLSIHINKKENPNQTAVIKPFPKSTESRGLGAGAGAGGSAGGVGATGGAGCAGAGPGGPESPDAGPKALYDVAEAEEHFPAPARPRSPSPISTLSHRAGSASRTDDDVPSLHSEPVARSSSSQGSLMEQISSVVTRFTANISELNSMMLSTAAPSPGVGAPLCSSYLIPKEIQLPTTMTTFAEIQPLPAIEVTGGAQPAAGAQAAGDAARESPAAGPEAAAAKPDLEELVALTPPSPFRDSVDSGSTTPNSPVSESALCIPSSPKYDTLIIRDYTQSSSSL
Method in brief: (§5)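 HEK-293 cells were electroporated with the human mGluR plus a promiscuous or chimeric G protein and cultured 24 h, then serum-starved 3 h. Cells were loaded 1.5 h with 1 μM Fluo4-AM in HBSS/HEPES buffer with probenecid and 0.1% BSA. Compound was added for 10 min, then glutamate at EC20 (PAM) or EC80 (NAM), and fluorescence (ex 485/em 525) was read for 3 min.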

[27] = molecular target: Metabotropic glutamate receptor 2 (Homo sapiens) (UniProt Q14416); test: Activity at human mGlu2 receptor expressed in HEK293 cells co-expressing Gi/Gq assessed as effect on EC20/EC80 glutamate-induced intracellular calcium level up to 10 uM preincubated for 10 mins followed by glutamate addition measured for 3 mins by Fluo4-AM dye based fluorescence assay; type: functional, cell-based; method in brief: as §5
Metabotropic glutamate receptor 2 (Homo sapiens), sequence (Q14416 19-872 limits assumed): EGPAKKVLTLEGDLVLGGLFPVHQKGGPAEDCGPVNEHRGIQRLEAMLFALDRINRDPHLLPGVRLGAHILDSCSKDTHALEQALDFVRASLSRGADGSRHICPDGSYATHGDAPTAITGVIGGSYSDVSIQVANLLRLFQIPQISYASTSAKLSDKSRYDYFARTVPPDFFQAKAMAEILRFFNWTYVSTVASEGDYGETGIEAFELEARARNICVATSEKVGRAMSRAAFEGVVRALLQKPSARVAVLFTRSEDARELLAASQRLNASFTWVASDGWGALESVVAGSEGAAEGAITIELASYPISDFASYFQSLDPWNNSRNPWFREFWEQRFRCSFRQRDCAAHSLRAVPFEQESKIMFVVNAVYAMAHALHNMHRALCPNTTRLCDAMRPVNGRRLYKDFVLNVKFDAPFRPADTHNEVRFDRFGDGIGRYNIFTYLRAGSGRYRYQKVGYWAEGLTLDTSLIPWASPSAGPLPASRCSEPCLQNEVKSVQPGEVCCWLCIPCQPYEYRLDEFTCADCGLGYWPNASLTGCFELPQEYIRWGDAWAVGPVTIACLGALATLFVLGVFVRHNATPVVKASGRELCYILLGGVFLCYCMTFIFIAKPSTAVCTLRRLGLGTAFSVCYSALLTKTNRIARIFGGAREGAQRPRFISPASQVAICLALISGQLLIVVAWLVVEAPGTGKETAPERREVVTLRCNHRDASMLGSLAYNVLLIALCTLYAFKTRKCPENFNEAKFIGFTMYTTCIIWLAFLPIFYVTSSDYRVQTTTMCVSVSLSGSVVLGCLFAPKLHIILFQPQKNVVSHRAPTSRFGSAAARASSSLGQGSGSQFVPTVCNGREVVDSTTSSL

EC50 [1]: 0.046 µM
EC50 [2]: 0.027 µM
Activity [3]: Not Active
Cmax [4]: 0.444 µg/mL
t1/2 [5]: 12 min
Kp at 0.5 h [6]: 3.6
Cmax [7]: 1.5 µg/mL
concentration at 0.5 h [8]: 22800 ng/g
Kp at 0.5 h [9]: 3.1
Kp at 0.5 h [10]: 1.7
Drug uptake [12]: 2 to 10%
concentration at 1 h [13]: 3.56 µg/mL
concentration at 2 h [14]: 1740 ng/g
SMILES: O/N=c1\cc(-c2cc3cccn3cn2)oc2ccc(OCCN3CCOCC3)cc12 [listing 1 of 2 here]
Ratio [11]: 0.3
Ratio [15]: 14.5
Ratio [16]: 7.6
Ratio [17]: 1.1
Activity [18]: Non-Toxic

Selectivity ratio [19]: 13
Activity [20]: inactive
inhibition [21]: inactive
inhibition [22]: inactive
inhibition [23]: inactive
Activity [26]: inactive
Activity [27]: inactive
SMILES: O/N=c1\cc(-c2cc3cccn3cn2)oc2ccc(OCCN3CCOCC3)cc12 [listing 2 of 2 here]
Activity [24]: Active
Activity [25]: Active
